Data as given in ChEMBL document CHEMBL3616437, “Thiazole compounds with activity against Cryptococcus gattii and Cryptococcus neoformans in vitro” (Eur J Med Chem, 2015).
The source made the active and inactive calls. The calls are words filed in the database; no cut-off is given here.

Tests used:
Cryptococcus neoformans [1] = assay: Antifungal activity against Cryptococcus neoformans 27JF assessed as reduction in cell viability at 0.9 uM after 6 to 72 hrs by MTT assay; type: functional
Cryptococcus neoformans [2] = assay: Antifungal activity against Cryptococcus neoformans 5396 assessed as reduction in cell viability at 0.9 uM after 6 to 72 hrs by MTT assay; type: functional
Cryptococcus neoformans [3] = assay: Antifungal activity against Cryptococcus neoformans ATCC 28957 assessed as reduction in cell viability at 0.9 uM after 6 to 72 hrs by MTT assay; type: functional
[4] = test system: Cryptococcus gattii species complex; assay: Antifungal activity against Cryptococcus gattii L27/01 assessed as reduction in ergosterol content at MIC after 24 hrs by spectrophotometric analysis in presence of amphotericin B; type: functional, organism-based; settings: Cryptococcus bacillisporus
Procedure, shortened: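 Pellet washed and weighed, then saponified in 25% ethanolic KOH at 85°C for 1 h. Extracted with water and n-heptane, read at 282 and 230 nm. Ergosterol taken from a standard curve and expressed as % of growth control.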

Cryptococcus neoformans [5] = assay: Antifungal activity against Cryptococcus neoformans VM-MCMMPI assessed as reduction in cell viability at 0.9 uM after 6 to 72 hrs by MTT assay; type: functional
Cryptococcus neoformans [6] = assay: Antifungal activity against Cryptococcus neoformans ATCC 24067 assessed as reduction in cell viability at 0.9 uM after 6 to 72 hrs by MTT assay; type: functional
Cryptococcus neoformans [7] = assay: Antifungal activity against Cryptococcus neoformans LMM820 assessed as reduction in cell viability at 26 uM after 6 to 72 hrs by MTT assay; type: functional
Procedure, shortened: (§1)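 Time-kill setup: colonies from two 48 h, 35°C SDA passages were suspended in saline to 70% transmittance at 530 nm. They were then diluted to 1-5 x10^3 cells/mL in RPMI with L-glutamine buffered to pH 7.0 with 0.165 M MOPS. Plates were incubated at 35°C for 0-72 h, then MTT (5.0 mg/mL) was added for 3 h. After isopropanol, absorbance was read at 490 nm. Drug-free controls were included, results were confirmed by SDA colony counts, and assays were run in triplicate.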

Cryptococcus neoformans [8] = assay: Antifungal activity against Cryptococcus neoformans VM-MCMMPI assessed as reduction in cell viability at 26 uM after 6 to 72 hrs by MTT assay; type: functional; procedure, shortened: as §1
[9] = test system: Cryptococcus gattii species complex; assay: Antifungal activity against Cryptococcus gattii L27/01 assessed as reduction in cell viability at 26 uM after 6 to 72 hrs by MTT assay; type: functional, Cryptococcus bacillisporus; procedure, shortened: as §1
[10] = test system: Cryptococcus gattii species complex; assay: Antifungal activity against Cryptococcus gattii 1913ER assessed as reduction in cell viability at 26 uM after 6 to 72 hrs by MTT assay; type: functional, Cryptococcus bacillisporus; procedure, shortened: as §1
Cryptococcus neoformans [11] = assay: Antifungal activity against Cryptococcus neoformans 96806 assessed as reduction in cell viability at 26 uM after 6 to 72 hrs by MTT assay; type: functional; procedure, shortened: as §1
Cryptococcus neoformans [12] = assay: Antifungal activity against Cryptococcus neoformans ATCC 24067 assessed as reduction in cell viability at 26 uM after 6 to 72 hrs by MTT assay; type: functional; procedure, shortened: as §1
Cryptococcus neoformans [13] = assay: Antifungal activity against Cryptococcus neoformans CN31 assessed as reduction in cell viability at 26 uM after 6 to 72 hrs by MTT assay; type: functional; procedure, shortened: as §1
Cryptococcus neoformans [14] = assay: Antifungal activity against Cryptococcus gattii ATCC 24065 assessed as reduction in cell viability at 26 uM after 6 to 72 hrs by MTT assay; type: functional, Cryptococcus bacillisporus; procedure, shortened: as §1
[15] = test system: Cryptococcus gattii species complex; assay: Antifungal activity against Cryptococcus gattii L24/01 assessed as reduction in cell viability at 26 uM after 6 to 72 hrs by MTT assay; type: functional, Cryptococcus bacillisporus; procedure, shortened: as §1
Cryptococcus neoformans [16] = assay: Antifungal activity against Cryptococcus neoformans VM-MCMMPI assessed as reduction in cell viability at 1.9 uM after 6 to 72 hrs by MTT assay; type: functional
Cryptococcus neoformans [17] = assay: Antifungal activity against Cryptococcus neoformans F10 assessed as reduction in cell viability at 1.9 uM after 6 to 72 hrs by MTT assay; type: functional
Cryptococcus neoformans [18] = assay: Antifungal activity against Cryptococcus neoformans ATCC 28957 assessed as reduction in cell viability at 1.9 uM after 6 to 72 hrs by MTT assay; type: functional
Cryptococcus neoformans [19] = assay: Antifungal activity against Cryptococcus neoformans LMM820 assessed as reduction in cell viability at 1.9 uM after 6 to 72 hrs by MTT assay; type: functional
Cryptococcus neoformans [20] = assay: Antifungal activity against Cryptococcus neoformans WP assessed as reduction in cell viability at 1.9 uM after 6 to 72 hrs by MTT assay; type: functional
Cryptococcus neoformans [21] = assay: Antifungal activity against Cryptococcus neoformans ATCC 62066 assessed as reduction in cell viability at 1.9 uM after 6 to 72 hrs by MTT assay; type: functional
Cryptococcus neoformans [22] = assay: Antifungal activity against Cryptococcus neoformans 27JF assessed as reduction in cell viability at 1.9 uM after 6 to 72 hrs by MTT assay; type: functional
Cryptococcus neoformans [23] = assay: Antifungal activity against Cryptococcus neoformans 96806 assessed as reduction in cell viability at 1.9 uM after 6 to 72 hrs by MTT assay; type: functional
Cryptococcus neoformans [24] = assay: Antifungal activity against Cryptococcus neoformans 28JF assessed as reduction in cell viability at 1.9 uM after 6 to 72 hrs by MTT assay; type: functional
Cryptococcus neoformans [25] = assay: Antifungal activity against Cryptococcus neoformans WP assessed as reduction in cell viability at 0.12 uM after 6 to 72 hrs by MTT assay; type: functional
[26] = test system: Cryptococcus gattii species complex; assay: Antifungal activity against Cryptococcus gattii 135L/03 assessed as reduction in cell viability at 0.12 uM after 6 to 72 hrs by MTT assay; type: functional, Cryptococcus bacillisporus
Cryptococcus neoformans [27] = assay: Antifungal activity against Cryptococcus neoformans ATCC 28957 assessed as reduction in cell viability at 0.12 uM after 6 to 72 hrs by MTT assay; type: functional
Cryptococcus neoformans [28] = assay: Post-antifungal activity against Cryptococcus neoformans CN31 assessed as organism required time to achieve cell population of 10^4 cells/ml at 0.05 uM treated for 1 hr by MTT assay; type: functional
Cryptococcus neoformans [29] = assay: Antifungal activity against Cryptococcus neoformans ATCC 24067 assessed as reduction in cell viability at 0.12 uM after 6 to 72 hrs by MTT assay; type: functional
[30] = test system: Cryptococcus gattii species complex; assay: Antifungal activity against Cryptococcus gattii 23/10993 assessed as reduction in cell viability at 0.12 uM after 6 to 72 hrs by MTT assay; type: functional, Cryptococcus bacillisporus
[31] = test system: Cryptococcus gattii species complex; assay: Antifungal activity against Cryptococcus gattii LMM818 assessed as reduction in cell viability at 0.12 uM after 6 to 72 hrs by MTT assay; type: functional, Cryptococcus bacillisporus
Cryptococcus neoformans [32] = assay: Antifungal activity against Cryptococcus neoformans LMM820 assessed as reduction in cell viability at 0.12 uM after 6 to 72 hrs by MTT assay; type: functional
[33] = test system: Cryptococcus bacillisporus; assay: Antifungal activity against Cryptococcus gattii ATCC 32608 assessed as reduction in cell viability after at 0.12 uM 6 to 72 hrs by MTT assay; type: functional
Cryptococcus neoformans [34] = assay: Antifungal activity against Cryptococcus neoformans ATCC 62066 assessed as reduction in cell viability at 0.12 uM after 6 to 72 hrs by MTT assay; type: functional
Cryptococcus neoformans [35] = assay: Antifungal activity against Cryptococcus neoformans 5396 assessed as reduction in cell viability at 0.12 uM after 6 to 72 hrs by MTT assay; type: functional
Cryptococcus neoformans [36] = assay: Antifungal activity against Cryptococcus neoformans F10 assessed as reduction in cell viability at 0.12 uM after 6 to 72 hrs by MTT assay; type: functional

COc1ccc(-c2csc(N/N=C(\C)CCO)n2)cc1
Activity (Cryptococcus neoformans [1]): 90% | Activity (Cryptococcus neoformans [2]): 90% | Activity (Cryptococcus neoformans [3]): 90% | Activity [4]: inactive | Activity (Cryptococcus neoformans [5]): 90% | Activity (Cryptococcus neoformans [6]): 90%

OC(Cn1cncn1)(Cn1cncn1)c1ccc(F)cc1F [FLUCONAZOLE]
Activity (Cryptococcus neoformans [7]): 80% | Activity (Cryptococcus neoformans [8]): 80% | Activity [9]: 80% | Activity [10]: 80% | Activity (Cryptococcus neoformans [11]): 80% | Activity (Cryptococcus neoformans [12]): 80% | Activity (Cryptococcus neoformans [13]): 80% | Activity (Cryptococcus neoformans [14]): 80% | Activity [15]: 80%

C(=N\Nc1nc(-c2ccccc2)cs1)/C1CCCCC1
Activity (Cryptococcus neoformans [16]): 90% | Activity (Cryptococcus neoformans [17]): 90% | Activity (Cryptococcus neoformans [18]): 90% | Activity (Cryptococcus neoformans [19]): 90% | Activity (Cryptococcus neoformans [20]): 90% | Activity (Cryptococcus neoformans [21]): 90% | Activity (Cryptococcus neoformans [22]): 90% | Activity (Cryptococcus neoformans [23]): 90% | Activity (Cryptococcus neoformans [24]): 90%

C[C@@H]1[C@H](O)[C@@H](C)/C=C/C=C/C=C/C=C/C=C/C=C/C=C/[C@H](O[C@@H]2O[C@H](C)[C@@H](O)[C@H](N)[C@@H]2O)C[C@@H]2O[C@](O)(C[C@@H](O)C[C@@H](O)[C@H](O)CC[C@@H](O)C[C@@H](O)CC(=O)O[C@H]1C)C[C@H](O)[C@H]2C(=O)O [AMPHOTERICIN B]
Activity (Cryptococcus neoformans [25]): 90% | Activity [26]: 90% | Activity (Cryptococcus neoformans [27]): 90% | Time (Cryptococcus neoformans [28]): 2.75 h | Activity (Cryptococcus neoformans [29]): 90% | Activity [30]: 90% | Activity [31]: 90% | Activity (Cryptococcus neoformans [32]): 90% | Activity [33]: 90% | Activity (Cryptococcus neoformans [34]): 90% | Activity (Cryptococcus neoformans [35]): 90% | Activity (Cryptococcus neoformans [36]): 90%
